Results published in ChEMBL document CHEMBL4354819, “Discovery of Novel Small Molecule Dual Inhibitors Targeting Toll-Like Receptors 7 and 8” (J Med Chem, 2019).
Active and inactive are the calls of the source. No cut-off for these calls is given here.

Key:
[1] = target: T1, Toll-like receptor 8 (Homo sapiens) (UniProt Q9NR97); test: Inhibition of human TLR8 expressed in HEK293 cells assessed as reduction in IL1beta production incubated for 24 hrs by ELISA; format: cell-based
T1 sequence (whole entry): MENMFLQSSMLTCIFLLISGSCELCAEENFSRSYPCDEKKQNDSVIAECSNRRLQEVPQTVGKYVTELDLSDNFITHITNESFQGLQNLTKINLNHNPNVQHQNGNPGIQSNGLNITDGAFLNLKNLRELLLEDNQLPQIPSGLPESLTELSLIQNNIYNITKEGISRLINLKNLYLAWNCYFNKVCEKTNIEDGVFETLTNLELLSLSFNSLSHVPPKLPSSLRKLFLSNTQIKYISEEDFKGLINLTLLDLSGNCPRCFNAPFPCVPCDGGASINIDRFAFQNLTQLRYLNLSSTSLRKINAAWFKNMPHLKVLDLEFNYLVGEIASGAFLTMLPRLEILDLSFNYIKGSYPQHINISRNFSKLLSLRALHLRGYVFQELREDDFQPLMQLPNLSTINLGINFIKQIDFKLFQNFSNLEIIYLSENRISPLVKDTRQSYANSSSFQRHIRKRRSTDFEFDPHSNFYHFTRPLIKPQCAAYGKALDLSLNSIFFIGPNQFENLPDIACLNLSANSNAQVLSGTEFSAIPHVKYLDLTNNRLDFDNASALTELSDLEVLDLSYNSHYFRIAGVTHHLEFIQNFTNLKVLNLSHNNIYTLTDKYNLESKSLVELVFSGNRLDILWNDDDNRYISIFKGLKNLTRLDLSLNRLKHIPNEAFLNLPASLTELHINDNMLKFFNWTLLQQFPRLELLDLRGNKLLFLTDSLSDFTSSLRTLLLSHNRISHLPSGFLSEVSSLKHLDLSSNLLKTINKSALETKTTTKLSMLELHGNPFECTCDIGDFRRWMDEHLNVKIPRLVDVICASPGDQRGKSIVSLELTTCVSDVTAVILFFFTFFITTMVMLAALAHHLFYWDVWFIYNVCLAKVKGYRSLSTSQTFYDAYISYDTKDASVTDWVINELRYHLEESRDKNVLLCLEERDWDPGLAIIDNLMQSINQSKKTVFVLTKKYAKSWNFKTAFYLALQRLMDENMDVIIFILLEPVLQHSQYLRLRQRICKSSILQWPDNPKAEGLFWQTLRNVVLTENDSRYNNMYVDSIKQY

RAW264.7 [2] = test: Cytotoxicity against mouse RAW264.7 cells assessed as reduction in cell viability at 0.5 to 20 uM incubated for 16 hrs by WST-1 assay; format: cell-based; details: raw264.7, 16 h
Toll-like receptor 7 = target: T2, Toll-like receptor 7 (Homo sapiens, UniProt Q9NYK1); test: Inhibition of human TLR7 expressed in HEK293 cells assessed as reduction in R848-induced NFkappaB production incubated for 16 hrs by quanti-blue SEAP assay; format: cell-based
T2 sequence (Q9NYK1 whole entry): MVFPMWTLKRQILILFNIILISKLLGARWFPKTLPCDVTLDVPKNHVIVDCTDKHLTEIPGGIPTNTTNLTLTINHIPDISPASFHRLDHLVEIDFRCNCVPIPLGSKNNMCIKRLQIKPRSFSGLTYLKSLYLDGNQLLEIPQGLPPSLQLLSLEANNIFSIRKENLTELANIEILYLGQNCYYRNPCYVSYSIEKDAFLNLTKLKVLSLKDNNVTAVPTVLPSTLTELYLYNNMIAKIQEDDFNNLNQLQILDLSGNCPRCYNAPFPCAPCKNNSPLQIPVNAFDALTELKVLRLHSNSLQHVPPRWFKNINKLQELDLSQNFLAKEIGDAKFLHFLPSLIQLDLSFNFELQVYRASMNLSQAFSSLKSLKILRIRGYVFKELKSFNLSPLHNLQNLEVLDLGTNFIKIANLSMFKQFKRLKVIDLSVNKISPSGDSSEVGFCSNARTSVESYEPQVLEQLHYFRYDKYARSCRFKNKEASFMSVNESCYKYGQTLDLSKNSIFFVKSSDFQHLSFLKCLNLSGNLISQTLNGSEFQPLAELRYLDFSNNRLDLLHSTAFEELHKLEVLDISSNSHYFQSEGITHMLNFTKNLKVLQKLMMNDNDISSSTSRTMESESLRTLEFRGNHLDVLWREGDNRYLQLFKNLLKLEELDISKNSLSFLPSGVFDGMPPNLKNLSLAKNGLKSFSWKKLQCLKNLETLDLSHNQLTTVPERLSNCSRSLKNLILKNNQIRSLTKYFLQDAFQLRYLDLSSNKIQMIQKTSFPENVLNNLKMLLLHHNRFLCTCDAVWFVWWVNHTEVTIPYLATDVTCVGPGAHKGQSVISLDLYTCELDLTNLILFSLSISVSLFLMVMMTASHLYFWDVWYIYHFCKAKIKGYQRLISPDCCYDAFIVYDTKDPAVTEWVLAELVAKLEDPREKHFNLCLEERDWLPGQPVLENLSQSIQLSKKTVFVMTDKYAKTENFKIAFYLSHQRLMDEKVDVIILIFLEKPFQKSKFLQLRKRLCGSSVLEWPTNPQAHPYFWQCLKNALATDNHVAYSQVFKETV
In short: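 HEK 293-Blue cells stably expressing hTLR7 or hTLR8 with an inducible SEAP reporter were incubated 16 h with compound under 1 µg/mL R848 stimulation. SEAP was read at 620 nm. Data were normalized to the R848 control, and IC50 was taken from concentration-response curves. […] Mean ± s.d., n = 3 independent experiments.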

HEK293 [3] = test: Cytotoxicity against human HEK293 cells transfected with human TLR8 assessed as reduction in cell viability at 0.5 to 20 uM incubated for 16 hrs by WST-1 assay; format: cell-based; details: hek293, 16 h
RAW264.7 [4] = test: Cytotoxicity against mouse RAW264.7 cells transfected with human TLR7/8 assessed as reduction in cell viability at 0.5 to 20 uM incubated for 16 hrs by WST-1 assay; format: cell-based; details: raw264.7, 16 h
THP-1 = test: Inhibition of IFN mediated immune response in human THP1 cells assessed as inhibition of 3p-hpRNA-induced RIG1 signalling pathway at 0.5 to 5 uM incubated for 16 hrs by luciferase assay; format: functional, cell-based
In short: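 THP1-Dual monocytes carrying Lucia luciferase and SEAP reporters were stimulated with 3p-hpRNA (RIG-I agonist) or Y-form dsDNA G3-YSD (cGAS agonist), with or without compound. Secreted Lucia luciferase luminescence was measured as the type I IFN read-out. Mean ± s.d., n = 3 independent experiments.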

HEK293 [5] = test: Cytotoxicity against human HEK293 cells transfected with human TLR8 assessed as reduction in cell viability at 100 uM incubated for 16 hrs by WST-1 assay; format: cell-based; details: hek293, 16 h
HEK293 [6] = test: Cytotoxicity against human HEK293 cells transfected with human TLR7 assessed as reduction in cell viability at 0.5 to 20 uM incubated for 16 hrs by WST-1 assay; format: cell-based; details: hek293, 16 h

Compound	inhibition [1]	Activity (RAW264.7 [2])	IC50 (Toll-like receptor 7) [µM]	Activity (HEK293 [3])	Activity (RAW264.7 [4])	inhibition (THP-1)	Activity (HEK293 [5])	Activity (HEK293 [6])
O=[N+]([O-])c1c(I)cccc1Oc1ccc(-c2nnco2)cc1	Active	Non-Toxic	> 20	Non-Toxic	Non-Toxic	inactive	Toxic	Non-Toxic
O=C(Nc1ccc(Oc2cncc(C(F)(F)F)c2)cc1)c1c(F)cccc1Cl	Active	Non-Toxic	–	Non-Toxic	Non-Toxic	inactive	Toxic	Non-Toxic
O=C(Nc1ccc(Oc2cc(C(F)(F)F)cc(C(F)(F)F)c2)cc1)c1c(F)cccc1Cl	–	–	2.88	–	–	–	–	–
O=C(Nc1ccc(Oc2cc(C(F)(F)F)cc(C(F)(F)F)c2)cc1)c1c(F)cccc1I	Active	Non-Toxic	> 50	Non-Toxic	Non-Toxic	inactive	Toxic	Non-Toxic
